HTR2A ag: mouse HTR2A agonism via beta-arrestin recruitment | P35363 | CHO-K1 mHTR2A beta-arrestin complementation, luminescence; percent of 30 µM serotonin response | activation, % at 7.6 µM | 360,000 compounds, 0.66% hits;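 active = activation above a run cutoff, the mean activation of all tested compounds plus 3 SD, cut at about 14% in these data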;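 also: 0% = plate median of compound wells and 100% = 30 µM serotonin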
GAA850 FXN act: activators of GAA850 frataxin (FXN) promoter; HEK293 lucGAA850 FXN promoter luciferase reporter, 24 h; percent of 10 µM SAHA response; activation, % at 6 µM; 360,000 compounds, 0.56% hits; AID 540364;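 active = activation above the average of all compounds screened plus 3 SD, cutoff fixed separately per campaign, cut at about 7.5% in these data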;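 also: 0% = DMSO wells and 100% = 10 µM SAHA wells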
MC4R antag cAMP: human MC4R antagonism in cAMP assay. P32245. MC4R-expressing cells, MTII-stimulated cAMP, LANCE TR-FRET. inhibition, % at 6.5 µM. 360,000 compounds, 0.48% hits. AID 540295;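 active = inhibition above its plate's cutoff, the mean of tested wells on that plate plus 3 SD, cut at about 29% in these data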;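 also: 0% = Melanotan II alone and 100% = Melanotan II plus saturating MCL0020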
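Assay system: U2OS-MC4R stable cell line; Also added: Melanotan II; Technique: Eu-cAMP/anti-cAMP TR-FRET, emission 671 nm; Times: 30-min compound, 1-h challenge, 1-h detection, room temperature.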
AHR act: activators of human aryl hydrocarbon receptor. 320,000 compounds, 2.5% hits. AID 2796. AHR-responsive luciferase reporter cells, luminescence. activation, % at 5 µM. P35869; in the data active = activation above about 47%;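 also: 0% = vehicle wells and 100% = reference agonist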
MC4R barr agon: activates human MC4R beta-arrestin recruitment. P32245. U2OS MC4R beta-arrestin complementation, luminescence; percent of melanotan II response, DMSO zero. activation, % at 8.9 µM. 360,000 compounds, 0.98% hits. AID 540308;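 active = activation above a per-plate cutoff, the mean activation of sample wells on that plate plus 3 SD, cut at about 8% in these data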
OPRM1 ag: OPRM1 agonism in mouse HTR2A counterscreen; AID 624380; shares compounds with HTR2A ag; activation, % at 9.3 µM; 2,300 compounds, 5.3% hits; U2OS OPRM1 beta-arrestin PathHunter, luminescence; DMSO 0%, DAMGO 9.3 µM 100%;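 active = mean activation above the mean of DMSO-only wells plus 3 SD, cut at about 0.5% in these data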
Target sequence (P35372 whole entry, looked up): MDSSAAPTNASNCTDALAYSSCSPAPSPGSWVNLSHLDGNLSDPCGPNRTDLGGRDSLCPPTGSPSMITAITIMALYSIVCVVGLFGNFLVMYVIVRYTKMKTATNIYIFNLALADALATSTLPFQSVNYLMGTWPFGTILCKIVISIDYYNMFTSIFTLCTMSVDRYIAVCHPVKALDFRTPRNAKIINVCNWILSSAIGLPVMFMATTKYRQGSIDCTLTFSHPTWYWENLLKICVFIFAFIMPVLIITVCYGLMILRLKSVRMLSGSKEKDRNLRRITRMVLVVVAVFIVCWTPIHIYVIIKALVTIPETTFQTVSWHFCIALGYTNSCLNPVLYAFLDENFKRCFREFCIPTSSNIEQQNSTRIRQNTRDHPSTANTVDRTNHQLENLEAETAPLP
HTR2A ag conf: confirmation of mouse HTR2A serotonin receptor agonists | shares compounds with HTR2A ag | CHO-K1 PathHunter beta-arrestin recruitment, luminescence; DMSO 0%, 30 µM serotonin 100% | 2,300 compounds, 19% hits | activation, % at 7.6 µM;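 active = mean activation across triplicates above the hit threshold derived in the original primary screen, cut at about 15% in these data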
Active calls of the source: *. An excerpt weighted towards active compounds, which were near 4.7% of everything screened.

How did O=C(Nc1cccc(Cl)c1)c1ccncc1 do in these assays?
HTR2A ag: -3; GAA850 FXN act: 0; MC4R antag cAMP: 0; AHR act: 17; MC4R barr agon: 3

How did COC(=O)c1cc(OC)c(OC)cc1NC(=O)CSCc1c(C)noc1C do in these assays?
HTR2A ag: 16*; GAA850 FXN act: -1; MC4R antag cAMP: 1; AHR act: 12; MC4R barr agon: -1; OPRM1 ag: -1; HTR2A ag conf: 3

Results for CS(=O)(=O)c1ccc2nc(NC(=O)c3ccc(Cl)cc3)sc2c1 ?
HTR2A ag: 18*; GAA850 FXN act: 1; MC4R antag cAMP: 5; AHR act: 7; MC4R barr agon: 0; OPRM1 ag: 0; HTR2A ag conf: 3

How did CC(OC(=O)Cn1cnc2c1c(=O)n(C)c(=O)n2C)C(=O)N(C)c1ccccc1 (stereo not drawn) do in these assays?
HTR2A ag: 2; GAA850 FXN act: 0; MC4R antag cAMP: 14; AHR act: -1; MC4R barr agon: -3

How did Cc1cc(NC(=O)c2cccc(S(=O)(=O)N3CCCCC3)c2)no1 do in these assays?
HTR2A ag: 18*; GAA850 FXN act: 2; MC4R antag cAMP: -5; AHR act: 1; MC4R barr agon: -3; OPRM1 ag: 0; HTR2A ag conf: -1

What do the screens show for `Cc1cc(C(=O)CSc2nnc(-c3ccc(F)cc3)o2)c(C)n1CC1COc2ccccc2O1` (stereo not drawn)?
HTR2A ag: 16*; GAA850 FXN act: -1; MC4R antag cAMP: -3; AHR act: 0; MC4R barr agon: 7; OPRM1 ag: -1; HTR2A ag conf: 0

Results for Cc1ccc2c(c1)CCCN2S(=O)(=O)c1cccc(C(=O)Nc2ccccc2C(=O)O)c1 ?
HTR2A ag: 15*; GAA850 FXN act: -2; MC4R antag cAMP: -3; AHR act: 8; MC4R barr agon: -2; OPRM1 ag: -1; HTR2A ag conf: 13

How did CNc1ncnc2c1ncn2[C@H]1CN(Cc2ccncc2)C[C@@H](CO)O1 do in these assays?
HTR2A ag: 6; GAA850 FXN act: -1; MC4R antag cAMP: 6; MC4R barr agon: -2

What do the screens show for `CCOC(=O)C1(C)CCCCCN1C(=O)c1ccc(C(=O)OC)cc1` (stereo not drawn)?
HTR2A ag: -1; GAA850 FXN act: 0; MC4R antag cAMP: 6; MC4R barr agon: -1

Results for O=C(CSc1nc2ccccc2c(=O)n1-c1ccccc1Cl)NC1CCS(=O)(=O)C1 (stereo not drawn) ?
HTR2A ag: 7; GAA850 FXN act: 1; MC4R antag cAMP: 0; AHR act: 6; MC4R barr agon: -3

Results for O=C(NCCC(=O)N1CCC2(CC1)NCCc1[nH]cnc12)c1cccc(Br)c1 ?
HTR2A ag: 3; GAA850 FXN act: 0; MC4R antag cAMP: 2; AHR act: 2; MC4R barr agon: -1

What do the screens show for `CCOC(=O)C(C)Oc1cccc2c(=O)n(CC(=O)Nc3ccc(OC)cc3)ccc12` (stereo not drawn)?
HTR2A ag: -6; GAA850 FXN act: -1; MC4R antag cAMP: -2; MC4R barr agon: -1

What do the screens show for `COc1ccc(C(=O)CC(=O)C(=O)NCCc2cccc(C)c2)cc1`?
HTR2A ag: 17*; GAA850 FXN act: -1; MC4R antag cAMP: 22; AHR act: 1; MC4R barr agon: 4; OPRM1 ag: 0; HTR2A ag conf: -3

How did Cc1ccc(S(=O)(=O)N2CCN(C(=O)CSCc3ccc(C(C)C)cc3)CC2)cc1 do in these assays?
HTR2A ag: 15*; GAA850 FXN act: 0; MC4R antag cAMP: 1; AHR act: 0; MC4R barr agon: 0; OPRM1 ag: 0; HTR2A ag conf: -2

Results for Cc1ccc(NC(=O)c2nc(S(=O)(=O)Cc3ccccc3)ncc2Cl)cc1 ?
HTR2A ag: -4; GAA850 FXN act: 5; MC4R antag cAMP: 11; AHR act: 15; MC4R barr agon: -4

Results for COc1ccc(C(O)c2ncc(-c3ccccc3)[nH]2)c(OC)c1 (stereo not drawn) ?
HTR2A ag: -1; GAA850 FXN act: 1; MC4R antag cAMP: 16; MC4R barr agon: 1

Results for CCCCC(=O)Nc1cc2nn(-c3ccc(OC)cc3)nc2cc1C ?
HTR2A ag: 15*; GAA850 FXN act: 1; MC4R antag cAMP: -3; AHR act: 26; MC4R barr agon: 1; OPRM1 ag: 0; HTR2A ag conf: -2

Results for C=CCn1c(=N)n(CC(O)c2ccco2)c2ccccc21 (stereo not drawn) ?
HTR2A ag: 15*; GAA850 FXN act: 1; MC4R antag cAMP: 7; AHR act: 1; MC4R barr agon: -1; OPRM1 ag: 0; HTR2A ag conf: -2

How did COC(=O)CCCC1=CC2=C(c3ccccc3)C(=O)C(C)(OC(=O)C3CCCC3)C(=O)C2=CN1CCc1ccccn1 (stereo not drawn) do in these assays?
HTR2A ag: 15*; GAA850 FXN act: 1; MC4R antag cAMP: 11; AHR act: 4; MC4R barr agon: -1; OPRM1 ag: 0; HTR2A ag conf: -5

How did COc1cc2oc(=O)cc(CN3CCN(c4ccc(Cl)c(Cl)c4)CC3)c2cc1Cl do in these assays?
HTR2A ag: 25*; OPRM1 ag: -1; HTR2A ag conf: 9

How did CCN(CC)C(=O)c1nc(-c2cccc3ccccc23)no1 do in these assays?
HTR2A ag: 7; GAA850 FXN act: 4; MC4R antag cAMP: -3; MC4R barr agon: -1

How did CCOc1ccc(NC(=O)CN(C)C(=O)c2cccc(S(=O)(=O)N3CCN(C)CC3)c2)cc1OCC do in these assays?
HTR2A ag: 2; GAA850 FXN act: 2; MC4R antag cAMP: 6; MC4R barr agon: -1

How did O=C(CCN1CCN(c2ccccc2)CC1)N/N=C/c1ccc(O)c(O)c1O do in these assays?
HTR2A ag: 15*; GAA850 FXN act: 1; MC4R antag cAMP: -7; MC4R barr agon: 0; OPRM1 ag: 0; HTR2A ag conf: 51*

Results for CCNC(=O)C1CCCN(C(=O)c2ccc(OC(F)F)cc2)CC1 (stereo not drawn) ?
HTR2A ag: 10; GAA850 FXN act: 0; MC4R antag cAMP: 2; MC4R barr agon: -2

Results for COc1ccc(C(=O)NCC(=O)OCC(=O)c2cc(OC)c(OC)c(OC)c2)cc1OC ?
HTR2A ag: 15*; GAA850 FXN act: 1; MC4R antag cAMP: 18; AHR act: -1; MC4R barr agon: -1; OPRM1 ag: -1; HTR2A ag conf: 0

Results for Cc1cc(C)nc(SCc2nnc(SCC(=O)Nc3nc(-c4ccccc4)cs3)n2-c2ccccc2)n1 ?
HTR2A ag: -6; GAA850 FXN act: -2; MC4R antag cAMP: -2; AHR act: 4; MC4R barr agon: -1

Results for O=C(NCCc1ccccn1)c1c(-c2ccccc2)sc2ccccc12 ?
HTR2A ag: -2; GAA850 FXN act: 1; MC4R antag cAMP: 4; AHR act: 12; MC4R barr agon: -1

Compound activity deposited in PubChem BioAssay by The Scripps Research Institute Molecular Screening Center.
